Consider 12 compounds from ChEMBL document CHEMBL1144572, “Synthesis and biological evaluation of gamma-aminophosphonates as potent, subtype-selective sphingosine 1-phosphate receptor agonists and antagonists” (Bioorg Med Chem, 2007).

Active and inactive are the calls of the source. No cut-off for these calls is given here.

Assay [1] deals with T1, Sphingosine 1-phosphate receptor 1 (Homo sapiens, UniProt P21453). Nature of the assay: Activity at human S1P1 receptor expressed in HEK293T cells by [35S]GTP-gamma-S binding assay. The settings on record: for Activity: HEK-293T. It counts as functional, cell-based, HEK-293T. In outline:
(§1)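 Individual human S1P receptor subtypes and individual G protein subunits forced into expression in HEK293T cells; receptor-dependent [γ-35S]GTP binding measured in vitro. EC50 in nM as the mean of at least three experiments.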
Background: GTPγS resists hydrolysis and so accumulates on activated G proteins.

Assay [2] addresses T2, Sphingosine 1-phosphate receptor 2 (Homo sapiens, UniProt O95136). Nature of the assay: Activity at human S1P2 receptor expressed in HEK293T cells by [35S]GTP-gamma-S binding assay. It counts as functional, cell-based, HEK-293T. The settings on record: for Activity: HEK-293T. In outline:
as §1

The target of assay [3] is T3, Sphingosine 1-phosphate receptor 3 (Homo sapiens, UniProt Q99500). Nature of the assay: Activity at human S1P3 receptor expressed in HEK293T cells by [35S]GTP-gamma-S binding assay. It counts as functional, cell-based, HEK-293T. The settings on record: for Activity: HEK-293T. In outline: as §1
T3 sequence (Q99500 whole entry): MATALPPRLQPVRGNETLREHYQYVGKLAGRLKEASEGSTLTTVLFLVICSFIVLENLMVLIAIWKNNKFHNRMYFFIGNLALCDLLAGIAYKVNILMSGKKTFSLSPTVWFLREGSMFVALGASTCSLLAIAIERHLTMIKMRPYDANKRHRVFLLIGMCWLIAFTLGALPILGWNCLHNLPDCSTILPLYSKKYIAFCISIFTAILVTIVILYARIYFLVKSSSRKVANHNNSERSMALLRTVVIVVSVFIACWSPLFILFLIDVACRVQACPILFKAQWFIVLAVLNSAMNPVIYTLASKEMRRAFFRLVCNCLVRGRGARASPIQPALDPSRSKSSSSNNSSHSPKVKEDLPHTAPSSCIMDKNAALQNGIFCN
In assay [4] the target is T2, Sphingosine 1-phosphate receptor 2. Nature of the assay: Efficacy at human S1P2 receptor expressed in HEK293T cells relative to S1P. Particulars: HEK-293T. It counts as functional, cell-based. In outline:
(§2)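 Individual human S1P receptor subtypes co-expressed with individual G protein subunits in HEK293T cells; [γ-35S]GTP binding. Emax normalized to the maximal activation by endogenous S1P at each receptor.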

Assay [5] has as its target T3, Sphingosine 1-phosphate receptor 3. Nature of the assay: Efficacy at human S1P3 receptor expressed in HEK293T cells relative to S1P. It is filed as functional, cell-based. Particulars: HEK-293T. The procedure, abridged: as §2
Assay [6] has as its target T4, Sphingosine 1-phosphate receptor 4 (Homo sapiens, UniProt O95977).
T4 sequence (O95977 whole entry): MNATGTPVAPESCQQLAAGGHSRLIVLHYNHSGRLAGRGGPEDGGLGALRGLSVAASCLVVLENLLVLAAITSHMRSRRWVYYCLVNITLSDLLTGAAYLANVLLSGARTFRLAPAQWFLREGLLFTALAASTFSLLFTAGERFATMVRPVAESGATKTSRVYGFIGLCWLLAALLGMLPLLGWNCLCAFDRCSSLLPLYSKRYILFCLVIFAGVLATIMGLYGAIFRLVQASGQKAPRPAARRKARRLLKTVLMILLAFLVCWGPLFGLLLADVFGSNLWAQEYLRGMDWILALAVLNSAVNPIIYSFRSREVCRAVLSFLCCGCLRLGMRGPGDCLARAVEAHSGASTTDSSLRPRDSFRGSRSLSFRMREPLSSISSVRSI
Nature of the assay: Activity at human S1P4 receptor expressed in HEK293T cells by [35S]GTP-gamma-S binding assay. It counts as functional, cell-based, HEK-293T. The procedure, abridged: as §1

In assay [7] the target is T5, Sphingosine 1-phosphate receptor 5 (Homo sapiens, UniProt Q9H228). Nature of the assay: Activity at human S1P5 receptor expressed in HEK293T cells by [35S]GTP-gamma-S binding assay. It is filed as functional, cell-based, HEK-293T. In outline:
as §1

Assay [8] concerns the target T6, Sphingosine 1-phosphate receptor 4 (Homo sapiens) (UniProt O95977).
T6 sequence (whole entry): T4 sequence (O95977 whole entry)
Nature of the assay: Efficacy at human S1P4 receptor expressed in HEK293T cells relative to S1P. It is filed as functional, cell-based. The settings on record: HEK-293T. In outline: as §2

The target in assay [9] is T5, Sphingosine 1-phosphate receptor 5. Nature of the assay: Efficacy at human S1P5 receptor expressed in HEK293T cells relative to S1P. It is filed as functional, cell-based. The settings on record: HEK-293T. In outline: as §2
In assay [10] the target is T1, Sphingosine 1-phosphate receptor 1. Nature of the assay: Displacement of [32P]S1P from human S1P1 receptor expressed in HEK293T cells. It is filed as cell-based, HEK-293T.
The target in assay [11] is T3, Sphingosine 1-phosphate receptor 3. Nature of the assay: Displacement of [32P]S1P from human S1P3 receptor expressed in HEK293T cells. It is filed as cell-based, HEK-293T.
In assay [12] the test system is Mus musculus. Nature of the assay: Inhibition of VPC44152-evoked lymphopenia in mouse at 22 mg/kg. It counts as functional, organism-based. The arrangement: dose 22 mg/kg.
Assay [13] concerns Mus musculus. Nature of the assay: Effect on vascular permeability in C57BL/6 mouse assessed as capillary leakage in lung at 25 mg/kg by Evans blue extravasation assay. It is filed as functional, organism-based. The arrangement: dose 25 mg/kg. The procedure, abridged:
(§3)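 C57BL/6 mice given compound (25 mg/kg) or vehicle (2% hydroxypropyl β-cyclodextrin) two hours before 2% Evans blue dye (20 mg/kg) via jugular vein. Tissues harvested 30 min later. Dye extracted into formamide, read spectrometrically and quantified against a standard curve. n = 4 per group, mean ± SE, compared with vehicle.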

Assay [14] has as its system Mus musculus. Nature of the assay: Effect on vascular permeability in C57BL/6 mouse assessed as capillary leakage in kidney at 25 mg/kg by Evans blue extravasation assay. It counts as functional, organism-based. More on the design: dose 25 mg/kg. In outline: as §3
In assay [15] the target is T1, Sphingosine 1-phosphate receptor 1. Nature of the assay: Efficacy at human S1P1 receptor expressed in HEK293T cells relative to S1P. It counts as functional, cell-based. Particulars: HEK-293T. The procedure, abridged: as §2

T2 sequence (O95136 whole entry): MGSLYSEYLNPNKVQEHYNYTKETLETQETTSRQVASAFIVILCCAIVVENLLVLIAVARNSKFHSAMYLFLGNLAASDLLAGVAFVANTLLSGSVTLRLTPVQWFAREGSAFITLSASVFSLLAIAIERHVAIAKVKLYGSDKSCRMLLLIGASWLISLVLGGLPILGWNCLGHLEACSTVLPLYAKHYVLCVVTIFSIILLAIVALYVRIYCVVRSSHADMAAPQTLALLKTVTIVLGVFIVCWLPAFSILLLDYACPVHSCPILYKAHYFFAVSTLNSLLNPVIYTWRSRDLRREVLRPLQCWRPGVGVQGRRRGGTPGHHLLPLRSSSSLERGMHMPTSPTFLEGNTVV
T1 sequence (P21453 whole entry): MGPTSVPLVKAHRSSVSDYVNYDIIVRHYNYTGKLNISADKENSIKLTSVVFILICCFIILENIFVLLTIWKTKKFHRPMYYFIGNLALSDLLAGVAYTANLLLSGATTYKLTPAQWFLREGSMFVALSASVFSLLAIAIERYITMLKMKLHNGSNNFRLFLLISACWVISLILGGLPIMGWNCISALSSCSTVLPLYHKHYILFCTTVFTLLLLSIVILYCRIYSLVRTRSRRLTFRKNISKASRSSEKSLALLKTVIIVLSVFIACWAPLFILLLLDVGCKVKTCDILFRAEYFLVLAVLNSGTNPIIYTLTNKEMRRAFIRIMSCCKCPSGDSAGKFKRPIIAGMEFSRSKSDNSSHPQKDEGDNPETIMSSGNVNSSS
T5 sequence (Q9H228 whole entry): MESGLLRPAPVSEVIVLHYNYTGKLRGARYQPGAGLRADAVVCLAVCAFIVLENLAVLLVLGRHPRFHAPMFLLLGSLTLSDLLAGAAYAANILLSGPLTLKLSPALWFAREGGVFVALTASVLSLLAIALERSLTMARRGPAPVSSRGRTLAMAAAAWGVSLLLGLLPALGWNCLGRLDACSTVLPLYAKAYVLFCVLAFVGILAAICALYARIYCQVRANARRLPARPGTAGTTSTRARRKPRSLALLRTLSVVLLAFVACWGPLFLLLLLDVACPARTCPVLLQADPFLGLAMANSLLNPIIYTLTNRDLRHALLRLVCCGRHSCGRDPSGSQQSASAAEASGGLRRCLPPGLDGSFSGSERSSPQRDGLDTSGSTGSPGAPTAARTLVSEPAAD

As a reminder, the EC50 is the midpoint of the concentration-response curve. A lower EC50 goes with greater potency. Take `CCCCCCCCCCc1ccc(NC(=O)[C@H](N)CC(F)P(=O)(O)O)cc1` (stereo partly drawn): the EC50 in assay [1] is 2.1 nM; in assay [2], 490 nM; in assay [3], 23 nM. Also, the ECmax in assay [4] was determined as 0.47; in assay [5], 0.96.
Turning to `CCCCCCCCc1cccc(NC(=O)[C@@H](N)CCP(=O)(O)O)c1`, the result in assay [1], in assay [2] and in assay [3] was inactive. In addition, the ECmax in assay [4] and in assay [5] was 0 throughout.
As usually defined, the Ki is a measure of affinity in units of concentration, obtained from inhibition or displacement. Consider `CCCCCCCCc1cccc(NC(=O)[C@H](N)CCP(=O)(O)O)c1`, for which the result in [1], in assay [2] and in assay [3] was inactive. For the same compound, the figures for the half-maximal effective concentration (EC50) in [6] and in [7] were 6100 nM and 33 nM, respectively. Moreover, the ECmax amounted to 0 in assay [4], 0 in assay [5], 1.42 in [8] and 0.73 in assay [9]. In addition, the inhibition constant (Ki) in assay [10] is 30 nM; in assay [11], 300 nM. Besides, the outcome with Mus musculus [12], in the assay on Mus musculus [13] and with Mus musculus [14] was Active.
Consider `CCCCCCCCc1ccc(OC[C@@H](O)CCP(=O)(O)O)cc1`, for which the values for the half-maximal effective concentration (EC50) in assay [1] and in [6] were 33 nM and 440000 nM, respectively. In addition, the outcome in assay [2], in assay [3] and in assay [7] (HEK-293T) was inactive. Further, the ECmax in [4] was 0; in [5], 0; in assay [8] it was 0.45; in [9] it was 0.
For the compound `CCCCCCCc1cccc(NC(=O)[C@H](N)CCP(=O)(O)O)c1`, the result in assay [1] and in assay [3] was inactive. The ECmax in assay [5] is 0.
As for `CCCCCCCCc1ccc(NC(=O)[C@H](N)CCP(=O)(O)O)cc1`, the EC50 in assay [1] came out at 27 nM; in [3], 270 nM; in assay [6], 2300 nM; in assay [7], 76 nM. The outcome in [2] was inactive. In addition, the ECmax was determined as 0 in assay [4], 0.38 in assay [5], 0.8 in [8] and 0.64 in assay [9].
`CCCCCCCCCCc1ccc(NC(=O)[C@H](N)CCP(=O)(O)O)cc1`: the half-maximal effective concentration (EC50) was 3.6 nM in assay [1]; 270 nM in assay [2]; 43 nM in assay [3]; 230 nM in [6]; 30 nM in assay [7]. Also, the ECmax in assay [4] was found to be 0.5; in [5], 0.88; in assay [8], 0.67; in assay [9], 0.77.
Consider `CCCCCCCCc1ccc(NC(=O)[C@@H](N)CCP(=O)(O)O)cc1`, for which the EC50 in assay [1] stood at 1200 nM; in [3], 15000 nM. The result in [2] and in assay [15] was inactive. Further, the ECmax in assay [4] worked out at 0; in assay [5], 0.3.
In the case of `CCCCCCCCc1ccc(CCC(N)(CO)COP(=O)(O)O)cc1` (stereo not drawn), the outcome in assay [2] was inactive. In assay [6], this compound had a concentration for a half-maximal effect (EC50) of 4 nM. For the same compound, the ECmax in [4] worked out at 0; in assay [5], 0.5; in assay [8], 0.9; in assay [9], 0.56.
As to `CCCCCCCCc1cccc(NC[C@H](N)CCP(=O)(O)O)c1`, the concentration giving a half-maximal response (EC50) in assay [1] is 30 nM; in [6], 340 nM; in [7], 41 nM. Also, the outcome in [2] and in assay [3] was inactive. Further, the ECmax came out at 0 in assay [4], 0 in assay [5], 1.18 in assay [8] and 0.61 in [9].
Turning to `CCCCCCCCc1ccc(OC[C@H](N)CCP(=O)(O)O)cc1`, the EC50 in [1] came to 140 nM; in assay [2], 530 nM; in [3], 100 nM; in assay [6], 150 nM; in assay [7], 47 nM. The ECmax is 0.5 in assay [4], 0.53 in [5], 0.9 in assay [8] and 0.5 in assay [9].
Regarding `CCCCCCCCc1ccc(OC[C@@H](N)CCP(=O)(O)O)cc1`, the figures for the half-maximal effective concentration (EC50) in [1], in assay [6] and in assay [7] were 68 nM, 147 nM and 31 nM, respectively. Besides, the result in [2] and in [3] was inactive. Besides, the ECmax in assay [4] turned out to be 0; in [5] it was 0; in assay [8], 0.71; in assay [9] it was 0.41.
